Assay [1] in a line: Inhibition of Trypanosoma brucei LeuRS expressed in Escherichia coli BL21 (DE3)-RIPL cells preincubated for 20 mins in presence of [14C]leucine followed by incubation with ATP for 15 mins by liquid scintillation counting method.
Assay [2] deals with Trypanosoma brucei brucei. Description: Antitrypanosomal activity against bloodstream form of Trypanosoma brucei brucei 221 assessed as parasite growth inhibition incubated for 72 hrs by resazurin staining based assay. In kind it is functional, organism-based. Conditions: Trypanosoma brucei, 221, 72 h. In outline: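 Trypanosomes kept in log phase in complete HMI-11 by subculture every 2-3 days, counted by hemocytometer, plated at final 1.0 × 10⁵/mL with serially DMSO-diluted compound (final 0.4% DMSO), triplicate wells. 72 h at 37 °C, 5% CO₂; resazurin added, further 5 h. Fluorescence ex 544/em 590 nm; triplicates averaged, IC₅₀ from sigmoidal dose-response fit.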
Background: Alamar Blue is a resazurin reagent that responds to reducing activity.

The test system of another assay is Trypanosoma brucei. As to the kind of experiment: Potency index, ratio of IC50 of ZCL539 to IC50 of compound for inhibition of Trypanosoma brucei LeuRS expressed in Escherichia coli BL21 (DE3)-RIPL cells preincubated for 20 mins in presence of [14C]leucine followed by incubation with ATP for 15 mins by liquid scintillation counting method. Conditions: time 35.0 min.

The values that follow come from ChEMBL document CHEMBL4813988, “Design and synthesis of N-(3-sulfamoylphenyl)amides as Trypanosoma brucei leucyl-tRNA synthetase inhibitors” (Eur J Med Chem, 2021).

Usually IC50 stands for the concentration that gives 50% inhibition.

Take `CC(C)C[C@H](N)C(=O)NS(=O)(=O)c1cccc(NC(=O)OCc2ccccc2)c1`: the IC50 in assay [1] amounted to 4 µM.

For `Cc1ccc(C(=O)Nc2ccc(S(=O)(=O)O)c3cc(S(=O)(=O)O)cc(S(=O)(=O)O)c23)cc1NC(=O)c1cccc(NC(=O)Nc2cccc(C(=O)Nc3cc(C(=O)Nc4ccc(S(=O)(=O)O)c5cc(S(=O)(=O)O)cc(S(=O)(=O)O)c45)ccc3C)c2)c1` [SURAMIN], the half-maximal inhibitory concentration (IC50) in assay [2] stood at 7 ng/mL.

`CC(C)C[C@H](N)C(=O)Nc1ccc(S(=O)(=O)NC(=O)[C@@H](N)CC(C)C)cc1`: the IC50 in assay [1] is 107 µM.

Regarding `CC(C)C[C@H](N)C(=O)NS(=O)(=O)c1cccc(NC(=O)c2ccc(Oc3ccccc3)cc2)c1`, in assay [1], the half-maximal inhibitory concentration (IC50) was 1.3 µM.

In the case of `CC(C)C[C@H](N)C(=O)NS(=O)(=O)c1ccc(NC(=O)c2ccc(Br)cc2)cc1`, the IC50 in assay [1] worked out at 31.2 µM.

On to `CC(C)C[C@H](N)C(=O)NS(=O)(=O)c1cccc(NC(=O)c2ccc(OCc3ccccc3)cc2)c1`, for which the 50% inhibitory concentration (IC50) in assay [1] worked out at 0.25 µM; in assay [2] it was 69.8 µM. The Ratio IC50 in the assay on Trypanosoma brucei turned out to be 700. Consider `CC(C)C[C@H](N)C(=O)NS(=O)(=O)c1ccc(NC(=O)c2cccc(Cl)c2)cc1`, for which, in assay [1], the IC50 came to 42.8 µM. `COc1ccc(C(=O)Nc2cccc(S(=O)(=O)NC(=O)[C@@H](N)CC(C)C)c2)cc1OC`: the IC50 in assay [1] is 0.66 µM. The same measure, in the same setting: with `NS(=O)(=O)c1ccc(NC(=S)NC(=O)COc2ccc(Br)cc2Cl)cc1` the figure was 174 µM; with `CC(C)C[C@H](N)C(=O)NS(=O)(=O)c1cccc(NC(=O)c2ccccc2[N+](=O)[O-])c1`, 11.5 µM; with `COc1cccc(-c2cccc(C(=O)Nc3cccc(S(=O)(=O)NC(=O)[C@@H](N)CC(C)C)c3)c2)c1`, 3.6 µM. Same read-out and setting: the value for `CC(C)C[C@H](N)C(=O)NS(=O)(=O)c1cccc(NC(=O)c2ccc(Br)cc2)c1` was 5.2 µM. In the case of `COc1ccc(C(=O)Nc2cccc(S(=O)(=O)NC(=O)[C@@H](N)CC(C)C)c2)cc1`, the IC50 in assay [1] was 0.24 µM. Further, in the assay with Trypanosoma brucei, the Ratio IC50 is greater than 700.

In the case of `CC(C)C[C@H](N)C(=O)NS(=O)(=O)c1cccc(NC(=O)c2ccco2)c1`, in assay [1], the IC50 was determined as 3.7 µM.

`CC(C)C[C@H](N)C(=O)NS(=O)(=O)c1cccc(NC(=O)c2cccc([N+](=O)[O-])c2)c1`: the IC50 in assay [1] was 8.6 µM. Still for that read-out and setting: with `CC(C)C[C@H](N)C(=O)NS(=O)(=O)c1cccc(NC(=O)c2ccc(F)cc2)c1` the figure was 6.4 µM; with `CC(C)C[C@H](N)C(=O)NS(=O)(=O)c1cccc(NC(=O)c2ccc(-c3ccccc3)cc2)c1`, 5.8 µM; with `COc1cc(C(=O)Nc2cccc(S(=O)(=O)NC(=O)[C@@H](N)CC(C)C)c2)cc(OC)c1OC`, 1.48 µM. Still for that read-out and setting: with `CC(C)C[C@H](N)C(=O)NS(=O)(=O)c1cccc(NC(=O)c2ccc(OC(C)C)cc2)c1` the figure was 3.9 µM; with `Cc1ccc(C(=O)Nc2ccc(S(=O)(=O)NC(=O)[C@@H](N)CC(C)C)cc2)cc1`, 39.1 µM; with `CC(C)C[C@H](N)C(=O)NS(=O)(=O)c1cccc(NC(=O)c2cccc(-c3ccccc3)c2)c1`, 3.6 µM. Still for that read-out and setting: with `CC(C)C[C@H](N)C(=O)NS(=O)(=O)c1ccc(NC(=O)c2ccc([N+](=O)[O-])cc2)cc1` the figure was 32.7 µM; with `CC(C)C[C@H](N)C(=O)NS(=O)(=O)c1cccc(NC(=O)c2ccc([N+](=O)[O-])cc2)c1`, 14.7 µM.

In the case of `CC(C)C[C@H](N)C(=O)NS(=O)(=O)c1ccc(NC(=O)c2ccc(Cl)cc2)cc1`, the IC50 in assay [1] was 116 µM. The same measure, in the same setting: with `CC(C)C[C@H](N)C(=O)NS(=O)(=O)c1ccc(NC(=O)c2cccc([N+](=O)[O-])c2)cc1` the figure was greater than 1000 µM; with `CC(C)C[C@H](N)C(=O)NS(=O)(=O)c1cccc(NC(=O)c2ccc(Cl)cc2)c1`, 4.9 µM.

For `CC(C)C[C@H](N)C(=O)NS(=O)(=O)c1cccc(NC(=O)c2ccccc2)c1`, in assay [1], the IC50 turned out to be 9.4 µM. The same measure, in the same setting: the value for `CC(C)C[C@H](N)C(=O)NS(=O)(=O)c1cccc(NC(=O)c2cccs2)c1` was 6.2 µM; that for `CC(C)C[C@H](N)C(=O)NS(=O)(=O)c1cccc(NC(=O)c2cccc(Oc3ccccc3)c2)c1` was 8.6 µM. On the same count and under the same terms, the value for `CCOc1ccc(C(=O)Nc2cccc(S(=O)(=O)NC(=O)[C@@H](N)CC(C)C)c2)cc1` was 0.5 µM.

In the case of `COc1cccc(C(=O)Nc2cccc(S(=O)(=O)NC(=O)[C@@H](N)CC(C)C)c2)c1`, the IC50 in assay [1] turned out to be 2.4 µM.

`COc1ccc(-c2cccc(C(=O)Nc3cccc(S(=O)(=O)NC(=O)[C@@H](N)CC(C)C)c3)c2)cc1`: the IC50 in assay [1] came out at 1.8 µM.

Turning to `Cc1ccccc1C(=O)Nc1cccc(S(=O)(=O)NC(=O)[C@@H](N)CC(C)C)c1`, in assay [1], the half-maximal inhibitory concentration (IC50) was 14.3 µM. On the same count and under the same terms, with `Cc1cccc(C(=O)Nc2cccc(S(=O)(=O)NC(=O)[C@@H](N)CC(C)C)c2)c1` the figure was 9.5 µM. Same read-out and setting: with `Cc1ccc(C(=O)Nc2cccc(S(=O)(=O)NC(=O)[C@@H](N)CC(C)C)c2)cc1` the figure was 14 µM; with `CCCCOc1ccc(C(=O)Nc2cccc(S(=O)(=O)NC(=O)[C@@H](N)CC(C)C)c2)cc1`, 0.8 µM. Consider `CC(C)C[C@H](N)C(=O)NS(=O)(=O)c1ccc(NC(=O)c2ccccc2)cc1`, for which the IC50 in assay [1] stood at 96 µM.

Consider `N=C(N)c1ccc(OCCCCCOc2ccc(C(=N)N)cc2)cc1` [PENTAMIDINE], for which the IC50 in assay [2] came to 9 ng/mL.

In the case of `CC(C)C[C@H](N)C(=O)NS(=O)(=O)c1cccc(NC(=O)c2ccc(O)cc2)c1`, the IC50 in assay [1] was 0.3 µM. Turning to `Cc1cccc(C(=O)Nc2ccc(S(=O)(=O)NC(=O)[C@@H](N)CC(C)C)cc2)c1`, in assay [1], the IC50 turned out to be 59.7 µM.
